Results as given in ChEMBL document CHEMBL1124344, “5-Piperazinylalkyl-2(3H)-oxazolones with neuroleptic activity” (J Med Chem, 1989).

Assays:
[1] = Lethal dose in mice (LD50) following i.p. dosing; type: toxicity, organism-based; conditions: mouse, in vivo, ip
Method in brief: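 Acute toxicity tested in mice by the intraperitoneal route. LD50 is the dose killing 50% of treated mice, computed by Finney probit analysis; values are approximate.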

Mus musculus [2] = test: Antagonistic activity against amphetamine-induced Hypermobility in mice, by administering perorally at a dose of 100 mg/kg; type: functional; conditions: route oral
Method in brief: (§1)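 Male mice in groups of five, fasted overnight, given oral drug in arabic gum suspension (10 mL/kg) 1 or 5 h ahead. Amphetamine 4 mg/kg ip given 30 min after drug. Ten minutes later locomotion is recorded for 15 min in a photocell actophotometer. ED50 is 50% reduction versus control hypermotility, by probit analysis. Parenthetical entries give the maximal dose and percent activity.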

Rattus norvegicus [3] = test: Antagonistic activity against apomorphine-induced stereotypy in rats, by administering perorally at a dose of 100 mg/kg; type: functional; conditions: route oral
Method in brief: (§2)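 Male rats fasted overnight and given oral doses in arabic gum suspension (10 mL/kg) 1 h, or 1 and 5 h, before challenge. Apomorphine 3 mg/kg iv, with stereotypy observed 20 min later. ED50 is the dose inhibiting stereotypy in 50% of rats, per Janssen's method. Parenthetical entries give the maximal dose and percent activity.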

Mus musculus [4] = test: Inhibition of spontaneous motor activity in mice, by administering perorally at a dose of 100 mg/kg; type: functional; conditions: route oral
Method in brief: (§3)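 Mice fasted overnight, then dosed orally with compound (weighed as base) suspended in arabic gum, 10 mL/kg, with vehicle controls; 1 h pretreatment for screening tests, 1 or 5 h for others. Groups of five; locomotor activity counted 10 min in photocell activity cage, at least two groups per dose. ED50 = dose giving 50% inhibition versus controls, by probit analysis.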

Rattus norvegicus [5] = test: Activity to evoke catalepsy in rats, by administering perorally at a dose of 100 mg/kg; type: functional; conditions: route oral, read-out: Inhibition
Method in brief: (§4)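 Rats fasted overnight and given oral doses in arabic gum suspension (10 mL/kg), 1 h before screening or 1 and 5 h before profile testing. Forelegs placed on a horizontal bar 7 cm high, three times at 5-min intervals. Immobility of at least 15 s counts as catalepsy. ED50 is the dose giving catalepsy in 50% of rats, by probit analysis. Parenthetical entries give the maximal dose and percent activity.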

Mus musculus [6] = test: Inhibition of spontaneous motor activity in mice, by administering perorally; type: functional; conditions: po
Method in brief: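 Mice in groups of five were dosed orally with gum arabic suspensions at 10 mL/kg after an overnight fast, with a vehicle control group. Locomotion was counted for 10 min in a photocell activity cage, in at least two groups per dose. ED50, by probit analysis, is the dose giving 50% inhibition against controls.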

Mus musculus [7] = test: Inhibition of amphetamine-induced hypermobility in mice following p.o. administration.; type: functional; conditions: po
Method in brief: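 Compounds were given orally to male mice (gum arabic suspension, 10 mL/kg, fasted) in groups of five. Amphetamine 4 mg/kg ip followed 30 min later. After another 10 min, motility was recorded for 15 min with a photocell actophotometer. ED50, by probit analysis, is the dose giving 50% reduction against controls.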

Rattus norvegicus [8] = test: Antagonistic activity against apomorphine-induced stereotypy in rats, by administering perorally; type: functional; conditions: po; method in brief: as §2
Rattus norvegicus [9] = test: Activity to evoke catalepsy in rats, by administering perorally at a dose of 200 mg/kg; type: functional; conditions: route oral; method in brief: as §4
Mus musculus [10] = test: Inhibition of spontaneous motor activity in mice, by administering perorally at a dose of 125 mg/kg; type: functional; conditions: route oral; method in brief: as §3
Rattus norvegicus [11] = test: Antagonistic activity against apomorphine-induced stereotypy in rats, by administering perorally at a dose of 150 mg/kg; type: functional; conditions: route oral; method in brief: as §2
Rattus norvegicus [12] = test: Activity to evoke catalepsy in rats, by administering perorally at a dose of 150 mg/kg; type: functional; conditions: route oral; method in brief: as §4
Rattus norvegicus [13] = test: Antagonistic activity against apomorphine-induced stereotypy in rats, by administering perorally at a dose of 50 mg/kg; type: functional; conditions: route oral; method in brief: as §2
Rattus norvegicus [14] = test: Activity to evoke catalepsy in rats, by administering perorally at a dose of 50 mg/kg; type: functional; conditions: route oral; method in brief: as §4
Rattus norvegicus [15] = test: Activity to evoke catalepsy in rats, by administering perorally; type: functional; conditions: po; method in brief: as §4
Rattus norvegicus [16] = test: Antagonistic activity against apomorphine-induced stereotypy in rats, by administering perorally at a dose of 200 mg/kg; type: functional; conditions: route oral; method in brief: as §2
Rattus norvegicus [17] = test: Activity to evoke catalepsy in rats, by administering perorally at a dose of 70 mg/kg; type: functional; conditions: route oral; method in brief: as §4
Mus musculus [18] = test: Antagonistic activity against amphetamine-induced Hypermobility in mice, by administering perorally at a dose of 10 mg/kg; type: functional; conditions: route oral; method in brief: as §1
Rattus norvegicus [19] = test: Antagonistic activity against apomorphine-induced stereotypy in rats, by administering perorally at a dose of 40 mg/kg; type: functional; conditions: route oral; method in brief: as §2
Rattus norvegicus [20] = test: Activity to evoke catalepsy in rats, by administering perorally at a dose of 40 mg/kg; type: functional; conditions: route oral; method in brief: as §4

| Compound | LD50 [1] [mg/kg] | inhibition in vivo at 100 mg/kg (Mus musculus [2]) [%] | inhibition in vivo at 100 mg/kg (Rattus norvegicus [3]) [%] | percent of rats showing catalepsy at 100 mg/kg (Rattus norvegicus [5]) [%] | ED50 (Mus musculus [6]) [mg/kg] | ED50 (Mus musculus [7]) [mg/kg] | other results |
| --- | --- | --- | --- | --- | --- | --- | --- |
| Oc1nc(-c2ccc(F)cc2)c(CCN2CCN(c3cc(Cl)c(Cl)c(Cl)c3)CC2)o1 | > 1000 | 0 | 0 | 0 | – | – | inhibition in vivo at 100 mg/kg (Mus musculus [4]): 0% |
| Oc1nc(-c2ccc(F)cc2)c(CCN2CCN(c3ccc(Cl)cc3)CC2)o1 | > 1000 | 0 | 0 | 0 | 200 | – | – |
| Oc1nc(-c2ccc(F)cc2)c(CCN2CCN(c3ccccc3Cl)CC2)o1 | > 1000 | – | 0 | 30 | 14.2 | 15 | – |
| COc1ccc(N2CCN(CCc3oc(O)nc3-c3ccc(F)cc3)CC2)cc1 | > 1000 | 0 | 0 | 0 | – | – | inhibition in vivo at 100 mg/kg (Mus musculus [4]): 33% |
| O=c1oc(CCN2CCN(c3ccccc3)CC2)c(-c2ccc(F)cc2)n1Cc1ccccc1 | 1000 | 40 | – | – | 51 | – | ED50 (Rattus norvegicus [8]): 200 mg/kg; inhibition in vivo at 200 mg/kg (Rattus norvegicus [9]): 0% |
| O=c1oc(CCN2CCN(c3ccccc3)CC2)c(-c2ccc(F)cc2)n1-c1ccccc1 | > 1000 | 0 | 0 | 0 | – | – | inhibition in vivo at 125 mg/kg (Mus musculus [10]): 0% |
| CCCCn1c(-c2ccc(F)cc2)c(CCN2CCN(c3ccccc3)CC2)oc1=O | 750 | – | – | – | 16 | 15.4 | inhibition in vivo at 150 mg/kg (Rattus norvegicus [11]): 40%; inhibition in vivo at 150 mg/kg (Rattus norvegicus [12]): 0% |
| Cc1cccc(N2CCN(CCc3oc(O)nc3-c3ccc(F)cc3)CC2)c1 | > 1000 | – | – | – | 13.4 | 7.3 | inhibition in vivo at 50 mg/kg (Rattus norvegicus [13]): 0%; inhibition in vivo at 50 mg/kg (Rattus norvegicus [14]): 0% |
| Oc1nc(-c2ccc(F)cc2)c(CCN2CCN(c3cccc(Cl)c3)CC2)o1 | > 1000 | – | – | 0 | 58.5 | 54.1 | ED50 (Rattus norvegicus [8]): 80 mg/kg |
| Oc1nc(-c2ccc(F)cc2)c(CCN2CCN(c3ccccc3)CC2)o1 | > 2000 | – | – | – | 3.6 | 5.4 | ED50 (Rattus norvegicus [8]): 47.5 mg/kg; ED50 (Rattus norvegicus [15]): 87 mg/kg |
| Cc1ccc(-c2nc(O)oc2CCN2CCN(c3ccccc3)CC2)cc1 | 400 | – | 0 | 0 | 6.4 | 2 | – |
| Oc1nc(-c2ccc(F)cc2)c(CCN2CCN(c3ccccn3)CC2)o1 | > 1000 | 0 | – | 0 | 38 | – | inhibition in vivo at 200 mg/kg (Rattus norvegicus [16]): 30% |
| CCN(CC)CCn1c(-c2ccc(F)cc2)c(CCN2CCN(c3ccccc3)CC2)oc1=O | 350 | – | – | – | 60 | – | ED50 (Rattus norvegicus [8]): 35 mg/kg; inhibition in vivo at 70 mg/kg (Rattus norvegicus [17]): 0% |
| Oc1nc(-c2ccc(F)cc2)c(CCCN2CCN(c3ccccc3)CC2)o1 | 170 | – | – | – | 8 | – | inhibition in vivo at 10 mg/kg (Mus musculus [18]): 69%; inhibition in vivo at 40 mg/kg (Rattus norvegicus [19]): 0%; inhibition in vivo at 40 mg/kg (Rattus norvegicus [20]): 0% |
| CNC(=O)n1c(-c2ccc(F)cc2)c(CCN2CCN(c3ccccc3)CC2)oc1=O | 750 | – | – | 0 | 16.5 | 9.9 | – |
